Experimental data of several laboratories.
Compare with care: the assays were run in different laboratories.
BTK: Tyrosine-protein kinase BTK (BTK, Homo sapiens, UniProt Q06187)

Compound	target	observed	action	technique	tested at	measurement	result
CN(C)CC#Cc1ccc(OCCCc2sc(N3CCc4cccc(C(=O)Nc5nc6ccccc6s5)c4C3)nc2C(=O)O)c(F)c1	BTK	cell-free assay		competition with immobilised ligand	1 µM	remaining binding	96%
CC(C)(C=C(C#N)C(=O)N1CCC[C@H]1Cn1nc(-c2ccc(Oc3ccccc3)cc2F)c2c(N)ncnc21)N1CCOCC1	BTK	enzyme activity	inhibitor			KI (inactivation)	14 nM
CCC(=O)N[C@H]1CC[C@@H](C(=O)N(C)c2ccc(-c3nc4ccccc4o3)cc2)C1	BTK	cell-free assay		competition with immobilised ligand	1 µM	remaining binding	77%
Cc1ccc(NC(=O)c2ccc(C)c(C(F)(F)F)c2)cc1C#Cc1nn(C2CCC(O)CC2)c2ncnc(N)c12 (stereo not drawn)	BTK	cell-free assay			10 µM	remaining signal	10%
O=C1NC(=O)c2cc(Nc3ccc(F)cc3)c(Nc3ccc(F)cc3)cc21	BTK	cell-free assay			0.5 µM	remaining signal	94.3%
CC(C)(O)[C@H]1CC[C@H](Nc2ccc3ncc(-c4cccc(C(F)(F)F)c4)n3n2)CC1	BTK	enzyme activity	inhibitor		1 µM	remaining activity	88%
Cc1cc(NC(=O)c2cccc3cc(-c4cccc5[nH]nc(N)c45)ccc23)ccc1F	BTK	enzyme activity	inhibitor		0.1 µM	activity vs control	99%
Cc1cnc(NC2CCOCC2)nc1-n1cnc(C(=O)NC(CN)c2cc(F)cc(Cl)c2)c1 (stereo not drawn)	BTK	enzyme activity	inhibitor	radiometric	1 µM	remaining activity	102%
Cc1noc([C@H]2C[C@@H](c3ccc(C(F)(F)F)cc3)CN(C(=O)N3CCS(=O)(=O)C3)C2)n1	BTK	cell-free assay		competition with immobilised ligand	1 µM	remaining binding	96%
O=C(Nc1cnn(-c2csc(C(=O)NC3COC3)c2)c1)Nc1ccccc1Cl	BTK	enzyme activity	inhibitor		5 µM	remaining activity	92.6%
COc1cc(Cl)c(C(=O)N[C@@H](CN[C@H]2CC[C@@H](N)CC2)Cc2ccc(C#N)cc2)cc1-c1ccc(CN[C@H](C)c2ccc(C)cc2)o1	BTK	enzyme activity	inhibitor		1 µM	remaining activity	114%
CS(=O)(=O)N1CCCC(NC(=O)[C@H](CCC2CCCCC2)NC(=O)c2ccc(CNC(=O)c3cnc4ccccn34)cc2)C1 (stereo partly drawn)	BTK	cell-free assay		competition with immobilised ligand	0.1 µM	remaining binding	100%
C=CC(=O)N1CCC[C@@H]1Cn1nc(-c2ccc(Oc3ccccc3)cc2F)c2c(N)ncnc21	BTK	enzyme activity	inhibitor			kinact/KI	1.9e+06 M⁻¹ s⁻¹
COc1cc(Nc2cnc(C#N)c(O[C@H](C)CN(C)C)n2)ncc1-c1cnn(C)c1	BTK	enzyme activity	inhibitor	radiometric	10 µM	remaining activity	60%
NS(=O)(=O)c1cc(NC(=O)C2(c3ccccc3Cl)CC2)ccc1Oc1cccc(Cl)c1	BTK	cell-free assay		competition with immobilised ligand	1 µM	remaining binding	88%
CN(C)C1CCN(CC#Cc2nn(C3CCCC3)c3nc(NCc4ccccc4)ncc23)C1 (stereo not drawn)	BTK	enzyme activity	inhibitor	FRET	1 µM	inhibition	5%
COc1ccc(F)cc1C(=O)NCc1ccc(-c2nn([C@@H](C)C(F)(F)F)c(N)c2C(N)=O)cc1	Tyrosine-protein kinase BTK (BTK, Homo sapiens, UniProt Q06187, C481S)	binding		SPR		koff	0.00013 s⁻¹
Oc1cccc(-c2nc(N3CCOCC3)c3oc4ncccc4c3n2)c1	BTK	enzyme activity	inhibitor		10 µM	remaining activity	82%
O=C(Nc1cnn(-c2csc(C(=O)NC3COC3)c2)c1)Nc1c(F)cccc1Cl	BTK	enzyme activity	inhibitor		5 µM	remaining activity	89.3%
Nc1nc(Nc2ccccc2)sc1C(=O)c1c(F)cccc1F	BTK	enzyme activity	inhibitor		10 µM	remaining activity	68%
CC(C)(C)c1nc(-c2cccc(NS(=O)(=O)c3c(F)cccc3F)c2F)c(-c2ccnc(N)n2)s1	BTK	enzyme activity	inhibitor	radiometric	1 µM	remaining activity	96%
CNC(=O)c1ccc(Nc2ncc(C(F)(F)F)c(NCc3nccnc3N(C)S(C)(=O)=O)n2)cc1	BTK	cell-free assay		competition with immobilised ligand	0.1 µM	remaining binding	83%
N#CCCc1ccc2c(c1)-c1[nH]c3ccc([N+](=O)[O-])cc3c1CC(=O)N2	BTK	cell-free assay			0.5 µM	remaining signal	94.6%
O=C(NCCCC1CCCCC1)c1ccc(CNC(=O)c2cnn(-c3ccccc3)c2C(F)(F)F)cc1	BTK	cell-free assay		competition with immobilised ligand	0.1 µM	remaining binding	100%
COc1cc(/C=C/C(=O)CC(=O)/C=C/c2ccc(O)c(OC)c2)ccc1O	BTK	enzyme activity	inhibitor		1 µM	activity vs control	90%
CC(=O)N1CCC(c2ccc(C(=O)NC(=N)N)cc2C(F)(F)F)CC1	BTK	cell-free assay		competition with immobilised ligand	1 µM	remaining binding	100%
Oc1cccc(-c2nc(N3CCOCC3)c3oc4ncccc4c3n2)c1	BTK	cell-free assay			0.5 µM	remaining signal	95.2%
